Reference: ChEMBL document CHEMBL3272057, “Synthesis and structure-toxicity relationships of three new stable analogues of acetyl-seco-hemicholinium-3” (J Med Chem, 1976)
Calls of active or inactive are those of the source. The rule behind the calls is not given here.

Columns and labels:
[1] = Ratio of hemicholinium-3 LD50 to compound LD50 for toxicity in ip dosed Charles River CD-1 albino mouse measured within 5 mins; format: organism-based; settings: CD-1, mouse, in vivo
Mus musculus [2] = experiment: (§1) Toxicity in ip dosed Charles River CD-1 albino mouse measured within 5 mins; format: organism-based; settings: mouse, in vivo, 5 min
[3] = as §1; format: organism-based; settings: CD-1, mouse, in vivo
Mus musculus [4] = experiment: Toxicity in ip dosed Charles River CD-1 albino mouse assessed as reduction of cardiac contraction; format: organism-based, Heart; settings: in vivo
[5] = Chemical stability of the compound in deuterium oxide solutions at slightly acidic condition up to 48 hrs by NMR analysis; format: physicochemical
[6] = Chemical stability of the compound in deuterium oxide solutions at pH 7.4 up to 48 hrs by NMR analysis; format: physicochemical; settings: buffer, pH 7.4, 48 h
[7] = biological target: T1, Acetylcholinesterase (Bos taurus) (UniProt P23795); experiment: Binding affinity to bovine erythrocyte acetylcholinesterase in water at pH 7.4 at 100 x 10^-5 M up to 6 hrs by UV-spectra analysis
T1 sequence (whole entry): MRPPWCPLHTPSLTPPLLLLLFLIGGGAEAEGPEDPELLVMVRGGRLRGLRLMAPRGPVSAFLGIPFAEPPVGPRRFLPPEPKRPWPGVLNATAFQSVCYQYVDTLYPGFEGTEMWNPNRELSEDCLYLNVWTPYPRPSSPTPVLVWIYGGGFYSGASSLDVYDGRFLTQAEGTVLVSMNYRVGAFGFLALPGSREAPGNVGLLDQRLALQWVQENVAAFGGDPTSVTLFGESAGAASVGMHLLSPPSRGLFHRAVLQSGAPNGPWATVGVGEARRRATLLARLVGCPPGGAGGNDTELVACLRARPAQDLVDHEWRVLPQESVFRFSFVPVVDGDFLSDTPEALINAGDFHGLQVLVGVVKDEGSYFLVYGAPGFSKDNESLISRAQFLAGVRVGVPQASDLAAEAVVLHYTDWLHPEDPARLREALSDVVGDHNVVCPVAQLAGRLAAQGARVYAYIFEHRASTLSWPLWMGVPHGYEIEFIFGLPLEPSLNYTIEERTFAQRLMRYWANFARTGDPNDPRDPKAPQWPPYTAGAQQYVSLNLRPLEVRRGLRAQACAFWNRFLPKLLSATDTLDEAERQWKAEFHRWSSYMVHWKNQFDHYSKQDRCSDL
Procedure, shortened: (§2)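 Test solutions 100 × 10⁻⁵ M in pH 7.4 buffered water. UV spectrum recorded against identically buffered water reference. 0.1 ml of bovine erythrocyte acetylcholinesterase (40 μ/ml, pH 7.4 buffer) was added to 1-ml sample and reference, giving an enzyme level similar to blood. Spectrum recorded immediately, then again after incubation at 37° for 6 h. Shift in λmax was read.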

Mus musculus [8] = experiment: Toxicity in ip dosed Charles River CD-1 albino mouse assessed as increase of peristalsis of small intestine; format: organism-based; settings: in vivo
[9] = Chemical stability of the compound in water at slightly acidic condition up to 48 hrs by NMR analysis; format: physicochemical; settings: buffer
[10] = Toxicity in ip dosed Charles River CD-1 albino mouse assessed as mortality at >LD95 in presence of choline; format: organism-based; settings: CD-1, mouse, in vivo, read-out: Activity
Procedure, shortened: (§3)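 CD-1 male mice. Choline (20 mg/kg) or neostigmine (0.2 mg/kg) was given ip 1 min before an ip >LD95 dose of compound in saline. Read-out was % mortality.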

[11] = Toxicity in ip dosed Charles River CD-1 albino mouse assessed as mortality at >LD95 in presence of neostigmine; format: organism-based; settings: CD-1, mouse, in vivo, read-out: Activity; procedure, shortened: as §3
[12] = Chemical stability of the compound in water at pH 7.4 up to 48 hrs by NMR analysis; format: physicochemical; settings: buffer, pH 7.4, 48 h
[13] = biological target: T1, Acetylcholinesterase (Bos taurus); experiment: Binding affinity to bovine erythrocyte acetylcholinesterase in water at pH 7.4 at 100 x 10^-5 M measured immediately by UV-spectra analysis; procedure, shortened: as §2

Row | SMILES | selectivity ratio at 5 min [1] | LD95 (Mus musculus [2]) [mg/kg] | LD50 at 5 min [3] [mg/kg] | Activity (Mus musculus [4]) | Stability [5] | Stability [6] | Activity [7] | Activity (Mus musculus [8]) | Stability [9] | mortality [10] [%] | mortality [11] [%] | Stability [12] | Activity [13]
1 | CC(=O)CCC[N+](C)(C)CC(=O)c1ccc(-c2ccc(C(=O)C[N+](C)(C)CCCC(C)=O)cc2)cc1.[Br-].[Br-] | 23.8 | 4.6 | 3.1 | Non-toxic | Stable | Stable | inactive | Toxic | Stable | 0 | 70 | Stable | 
2 | C[N+]1(C)CCOC(O)(c2ccc(-c3ccc(C4(O)C[N+](C)(C)CCO4)cc3)cc2)C1 (configuration not stated) [HEMICHOLINIUM-3] |  | 0.2 | 0.13 | Non-toxic |  |  | inactive | Toxic |  |  |  |  | 
3 | CC(=O)OCC[N+](C)(C)CC(=O)c1ccc(-c2ccc(C(=O)C[N+](C)(C)CCOC(C)=O)cc2)cc1.[Br-].[Br-] | 1 | 0.4 | 0.125 | Non-toxic |  |  |  | Toxic |  |  |  |  | Active
4 | CCCCC[N+](C)(C)CC(=O)c1ccc(-c2ccc(C(=O)C[N+](C)(C)CCCCC)cc2)cc1.[Br-].[Br-] | 43.1 | 5.8 | 5.6 | Non-toxic | Stable | Stable | inactive | Toxic | Stable | 30 | 80 | Stable | 
5 | CCOCC[N+](C)(C)CC(=O)c1ccc(-c2ccc(C(=O)C[N+](C)(C)CCOCC)cc2)cc1.[Br-].[Br-] | 14.2 | 2.67 | 1.84 | Non-toxic | Stable | Stable | inactive | Toxic | Stable | 0 | 80 | Stable | 
